Assay results taken from ChEMBL document CHEMBL3108772, “Discovery of Potent and Orally Active p53-MDM2 Inhibitors RO5353 and RO2468 for Potential Clinical Development” (ACS Med Chem Lett, 2014).
Calls of active or inactive are those of the source. The calls are words filed in the database; no cut-off is given here.

Legend:
[1] = system: SW480; assay: Antiproliferative activity against human SW480 cells expressing p53 mutant by MTT assay
[2] = system: SJSA-1; assay: Antiproliferative activity against human SJSA cells expressing wild-type p53 by MTT assay
[3] = system: RKO; assay: Antiproliferative activity against human RKO cells expressing wild-type p53 by MTT assay; format: functional, cell-based
In short: (§1)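 MTT antiproliferation assay in human cancer lines: SJSA, HCT116 and RKO are wild-type p53; SW480 is mutant p53. IC50 came from one experiment run in duplicate.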

[4] = system: HCT-116; assay: Antiproliferative activity against human HCT116 cells expressing wild-type p53 by MTT assay; format: functional, cell-based; in short: as §1
[5] = system: Mus musculus; assay: Toxicity in nude mouse xenografted with human SJSA1 cells assessed as body weight loss at 3 to 20 mg/kg, po qd administered for 2 weeks; format: organism-based, SJSA-1; parameters: dose 3-20 mg/kg, route oral; details: in vivo, 336 h
[6] = system: SJSA-1; assay: Antitumor activity against human SJSA1 cells xenografted in nude mouse assessed as tumor growth inhibition at 3 mg/kg, po qd administered for 2 weeks; format: functional, organism-based; parameters: dose 3 mg/kg
[7] = system: SJSA-1; assay: Antitumor activity against human SJSA1 cells xenografted in nude mouse assessed as tumor regression at 10 mg/kg, po qd administered for 2 weeks; format: functional, organism-based; parameters: dose 10 mg/kg
[8] = Oral bioavailability in C57 mouse at 5 mg/kg; format: ADME, organism-based; details: in vivo
In short: (§2)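 Single-dose PK in male C57 mice, given orally (PO) or intravenously (IV). Plasma exposure (AUC normalized to dose, Cmax) was taken from the oral arms. Clearance and t1/2 were taken from the IV arms. F is oral bioavailability.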

[9] = Apparent terminal half life in C57 mouse at 2 mg/kg, iv; format: ADME, organism-based; parameters: dose 2 mg/kg, route intravenous; details: in vivo, read-out: betat1/2(app) (converted); in short: as §2
[10] = Total plasma clearance in C57 mouse at 2 mg/kg, iv; format: ADME, organism-based; parameters: dose 2 mg/kg, route intravenous; in short: as §2
[11] = Cmax in C57 mouse at 5 mg/kg, po; format: ADME, organism-based; parameters: dose 5 mg/kg, route oral; details: in vivo; in short: as §2
[12] = system: Mus musculus; assay: AUC/dose in C57 mouse at 5 mg/kg, po; format: ADME, organism-based, Plasma; parameters: dose 5 mg/kg, route oral; details: in vivo; in short: as §2
[13] = Intrinsic clearance in human liver microsomes at […] preincubated for 5 mins followed by NADPH addition by LC-MS/MS analysis; format: ADME; details: read-out: CLH
[14] = system: SJSA-1; assay: Antiproliferative activity against human SJSA cells expressing wild-type p53 by MTT assay
[15] = Oral bioavailability in C57 mouse at 10 mg/kg; format: ADME, organism-based; details: in vivo; in short: as §2
[16] = Apparent terminal half life in C57 mouse at 2.5 mg/kg, iv; format: ADME, organism-based; parameters: dose 2.5 mg/kg, route intravenous; details: in vivo, read-out: betat1/2(app) (converted); in short: as §2
[17] = Total plasma clearance in C57 mouse at 2.5 mg/kg, iv; format: ADME, organism-based; parameters: dose 2.5 mg/kg, route intravenous; in short: as §2
[18] = Cmax in C57 mouse at 10 mg/kg, po; format: ADME, organism-based; parameters: dose 10 mg/kg, route oral; details: in vivo; in short: as §2
[19] = system: Mus musculus; assay: AUC/dose in C57 mouse at 10 mg/kg, po; format: ADME, organism-based, Plasma; parameters: dose 10 mg/kg, route oral; details: in vivo; in short: as §2
[20] = system: SJSA-1; assay: Antitumor activity against human SJSA1 cells xenografted in nude mouse assessed as tumor regression at 6.25 mg/kg, po qd administered for 2 weeks; format: functional, organism-based; parameters: dose 6.25 mg/kg
[21] = Oral bioavailability in C57 mouse at 25 mg/kg; format: ADME, organism-based; details: in vivo; in short: as §2
[22] = Apparent terminal half life in C57 mouse at 0.64 mg/kg, iv; format: ADME, organism-based; parameters: dose 0.64 mg/kg, route intravenous; details: in vivo, read-out: betat1/2(app) (converted); in short: as §2
[23] = Total plasma clearance in C57 mouse at 0.64 mg/kg, iv; format: ADME, organism-based; parameters: dose 0.64 mg/kg, route intravenous; in short: as §2
[24] = Cmax in C57 mouse at 25 mg/kg, po; format: ADME, organism-based; parameters: dose 25 mg/kg, route oral; details: in vivo; in short: as §2
[25] = system: Mus musculus; assay: AUC/dose in C57 mouse at 25 mg/kg, po; format: ADME, organism-based, Plasma; parameters: dose 25 mg/kg, route oral; details: in vivo; in short: as §2

## COc1cc(C(N)=O)ccc1NC(=O)C1NC(CC(C)(C)C)C2(C(=O)Nc3cc(Cl)ncc32)C1c1cccc(Cl)c1F (racemic)
[1]
  IC50: 12800 nM
[2]
  IC50: 14 nM

## COc1cc(C(N)=O)ccc1NC(=O)[C@@H]1N[C@@H](CC(C)(C)C)[C@@]2(C(=O)Nc3nc(Cl)ccc32)[C@H]1c1cccc(Cl)c1F (racemic)
[1]
  IC50: 5260 nM
[2]
  IC50: 67 nM

## COc1cc(C(=O)O)ccc1NC(=O)C1NC(CC(C)(C)C)C2(C(=O)Nc3cc(Cl)sc32)C1c1cccc(Cl)c1F (racemic)
[1]
  IC50: 29300 nM
[2]
  IC50: 9 nM

## COc1cc(C(=O)O)ccc1NC(=O)[C@@H]1N[C@@H](CC(C)(C)C)[C@@]2(C(=O)Nc3ncccc32)[C@H]1c1cccc(Cl)c1F (racemic)
[1]
  IC50: > 30000 nM
[2]
  IC50: 1370 nM

## COc1cc(C(=O)O)ccc1NC(=O)[C@@H]1N[C@@H](CC(C)(C)C)[C@@]2(C(=O)Nc3nc(Cl)ncc32)[C@H]1c1cccc(Cl)c1F (racemic)
[1]
  IC50: > 30000 nM
[2]
  IC50: 100 nM

## COc1cc(C(N)=O)ccc1NC(=O)[C@@H]1N[C@@H](CC(C)(C)C)[C@@]2(C(=O)Nc3ccncc32)[C@H]1c1cccc(Cl)c1F (racemic)
[1]
  IC50: 13400 nM
[2]
  IC50: 2110 nM

## COc1cc(C(=O)O)ccc1NC(=O)[C@@H]1N[C@@H](CC(C)(C)C)[C@@]2(C(=O)Nc3cc(Cl)ncc32)[C@H]1c1cccc(Cl)c1F (racemic)
[1]
  IC50: > 30000 nM
[2]
  IC50: 43 nM

## COc1cc(C(=O)O)ccc1NC(=O)[C@@H]1N[C@@H](CC(C)(C)C)[C@@]2(C(=O)Nc3nc(Cl)ccc32)[C@H]1c1cccc(Cl)c1F (racemic)
[1]
  IC50: 15400 nM
[2]
  IC50: 45 nM

## COc1cc(C(N)=O)ccc1NC(=O)[C@@H]1N[C@@H](CC(C)(C)C)[C@@]2(C(=O)Nc3cc(Cl)cnc32)[C@H]1c1cccc(Cl)c1F (racemic)
[1]
  IC50: 5900 nM
[2]
  IC50: 42 nM

## COc1cc(C(N)=O)ccc1NC(=O)[C@@H]1N[C@@H](CC(C)(C)C)[C@@]2(C(=O)Nc3cc(Cl)ncc32)[C@H]1c1cccc(Cl)c1F
[3]
  Activity: Active
[4]
  Activity: Active
[5]
  Activity: Non-toxic
[6]
  TGI: Active
[7]
  Activity: Active
[8]
  bioavailability: 46%
[9]
  half-life: 3 h
[10]
  clearance: 1.8 mL/min/kg
[11]
  Cmax: 2100 ng/mL
[12]
  AUC/dose: 4.2 µg·h/mL/mg/kg
[13]
  CLint scaled: 10.2 mL/min/kg
[14]
  Activity: Active

## COc1cc(C(=O)O)ccc1NC(=O)[C@@H]1N[C@@H](CC(C)(C)C)[C@@]2(C(=O)Nc3cc(Cl)sc32)[C@H]1c1cccc(Cl)c1F
[3]
  Activity: Active
[4]
  Activity: Active
[15]
  bioavailability: 32%
[16]
  half-life: 1.68 h
[17]
  clearance: 68.6 mL/min/kg
[18]
  Cmax: 300 ng/mL
[19]
  AUC/dose: 0.08 µg·h/mL/mg/kg
[14]
  Activity: Active

## COc1cc(C(=O)O)ccc1NC(=O)[C@@H]1N[C@@H](CC(C)(C)C)[C@@]2(C(=O)Nc3cc(Cl)cnc32)[C@H]1c1cccc(Cl)c1F (racemic)
[1]
  IC50: > 30000 nM
[2]
  IC50: 61 nM

## COc1cc(C(=O)O)ccc1NC(=O)[C@@H]1N[C@@H](CC(C)(C)C)[C@@]2(C(=O)Nc3ccncc32)[C@H]1c1cccc(Cl)c1F (racemic)
[1]
  IC50: > 30000 nM
[2]
  IC50: 22700 nM

## COc1cc(C(N)=O)ccc1NC(=O)C1NC(CC(C)(C)C)C2(C(=O)Nc3cc(Cl)sc32)C1c1cccc(Cl)c1F (racemic)
[1]
  IC50: 7870 nM
[2]
  IC50: 11 nM

## COc1cc(C(N)=O)ccc1NC(=O)[C@@H]1N[C@@H](CC(C)(C)C)[C@@]2(C(=O)Nc3cc(Cl)sc32)[C@H]1c1cccc(Cl)c1F
[3]
  Activity: Active
[4]
  Activity: Active
[5]
  Activity: Non-toxic
[6]
  TGI: Active
[7]
  Activity: Active
[15]
  bioavailability: 92%
[16]
  half-life: 3 h
[17]
  clearance: 9.9 mL/min/kg
[18]
  Cmax: 1300 ng/mL
[19]
  AUC/dose: 1.5 µg·h/mL/mg/kg
[13]
  CLint scaled: 2 mL/min/kg
[14]
  Activity: Active

## COc1cc(C(N)=O)ccc1NC(=O)[C@@H]1N[C@@H](CC(C)(C)C)[C@@]2(C(=O)Nc3nc(Cl)ncc32)[C@H]1c1cccc(Cl)c1F (racemic)
[1]
  IC50: 10700 nM
[2]
  IC50: 90 nM

## COc1cc(C(N)=O)ccc1NC(=O)[C@@H]1N[C@@H](CC(C)(C)C)[C@@]2(C(=O)Nc3cc(Cl)ccc32)[C@H]1c1cccc(Cl)c1F
[20]
  Activity: Active
[21]
  bioavailability: 92%
[22]
  half-life: 7.1 h
[23]
  clearance: 5.8 mL/min/kg
[24]
  Cmax: 5800 ng/mL
[25]
  AUC/dose: 3.7 µg·h/mL/mg/kg
[13]
  CLint scaled: 7.5 mL/min/kg
[1]
  IC50: 5190 nM
[2]
  IC50: 13 nM
